Measured values as given in ChEMBL document CHEMBL1148389 (J Med Chem, 2004).
Converted amounts (≈) assume the structure as drawn. “And” between values parts separate entries of the source, which are not always exact repeats. Equal entries are not always repeated.

Assays:
[1] = Ionisation constant for the compound; assay type: physicochemical
Procedure, shortened: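 pKa measured by UV–vis absorbance of the conjugate base in buffers from pH 6.8 to 10.8; DMSO stocks diluted to 0.4–0.5% DMSO. Fraction of A− plotted against pH to obtain pKa.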

Escherichia coli = assay: Minimum inhibitory concentration against Escherichia coli was determined; assay type: functional
Procedure, shortened: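 Broth microdilution against E. coli BL21(DE3) pLysS in cation-adjusted Mueller–Hinton broth. Stocks in 1 M KOH, diluted via 50 mM Na2CO3 pH 8.5; final 0.01–64 μg/mL.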

[2] = molecular target: Enoyl-[acyl-carrier-protein] reductase [NADH] FabI (Escherichia coli) (UniProt P0AEK4); assay: In vitro inhibitory activity against wild-type enoyl-[acyl-carrier-protein] reductase (FabI) of Escherichia coli expressed as K1
Sequence of Enoyl-[acyl-carrier-protein] reductase [NADH] FabI (Escherichia coli) (P0AEK4 whole entry, looked up): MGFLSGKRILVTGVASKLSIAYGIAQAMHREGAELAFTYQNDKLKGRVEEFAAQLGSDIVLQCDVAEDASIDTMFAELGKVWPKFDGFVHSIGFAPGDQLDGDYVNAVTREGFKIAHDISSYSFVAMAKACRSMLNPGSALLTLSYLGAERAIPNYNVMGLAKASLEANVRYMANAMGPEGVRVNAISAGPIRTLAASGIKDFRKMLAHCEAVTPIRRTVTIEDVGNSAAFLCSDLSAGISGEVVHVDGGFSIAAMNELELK

[3] = molecular target: Enoyl-[acyl-carrier-protein] reductase [NADH] FabI (Escherichia coli) (UniProt P0AEK4); assay: In vitro inhibitory activity against wild-type enoyl-[acyl-carrier-protein] reductase (FabI) of Escherichia coli expressed as K2

Row | Structure (SMILES) | pKa ([1]; read-out: pKa) | MIC (Escherichia coli) | K1 [2] | K2 [3] | pKa [1]
1 | Oc1cc(Cl)ccc1Oc1ccccc1 | 8.13 | 0.07 µg/mL (≈ 0.317 µM) | 1.1e-06 µM |  | 
2 | Oc1ccccc1Cc1ccccc1O |  | > 40 µg/mL | 53 µM | 30 µM | 
3 | Oc1ccccc1Oc1ccccc1 | 9.12 | 3.7 µg/mL (≈ 19.9 µM) | 0.5 µM | 0.4 µM | 
4 | Oc1cc(Cl)ccc1Oc1ccc(Cl)cc1Cl [TRICLOSAN] | 7.8 | 0.3 µg/mL (≈ 1.04 µM) |  |  | 8.4
5 | Cc1ccc(Oc2ccccc2)c(O)c1 | 9.15 | 1 µg/mL (≈ 4.99 µM) |  | 0.0072 µM and 0.0097 µM | 
6 | Oc1cc(F)ccc1Oc1ccccc1 | 8.12 | 0.6 µg/mL (≈ 2.94 µM) |  | 0.042 µM and 0.24 µM | 
